Measurements from ChEMBL document CHEMBL3526048, “In vitro metabolism of rivoglitazone, a novel peroxisome proliferator-activated receptor γ agonist, in rat, monkey, and human liver microsomes and freshly isolated hepatocytes” (Drug Metab Dispos, 2011).

What was measured:
[1] = molecular target: Cytochrome P450 2D6 (Homo sapiens, UniProt P10635); experiment: Activity of human CYP2D6 expressed in microsomes isolated from baculovirus infected insect cell assessed as enzyme-mediated compound formation treated with [14C]-rivoglitazone at 20 uM after 2 hrs by radio-HPLC/LC-MS/MS analysis in presence of NADPH-generating system; type: ADME
In short: (§1)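 Baculovirus-insect-cell microsomes expressing the human CYP (1 mg/ml protein) were incubated with [14C]rivoglitazone (20 μM) in 50 mM potassium phosphate (pH 7.4) or 100 mM Tris-HCl (pH 7.5) with an NADPH-generating system (2 mM NADP+, 20 mM glucose 6-phosphate, 2 units/ml G6PDH, 10 mM MgCl2) for 2 h at 37°C. Insect-cell control supersomes served as the control. Reactions were stopped with acetonitrile, and the concentrated supernatants were analysed by radio-HPLC, LC-MS and LC-MS/MS.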

[2] = molecular target: Cytochrome P450 3A5 (Homo sapiens, UniProt P20815); experiment: Activity of human CYP3A5 expressed in microsomes isolated from baculovirus infected insect cell assessed as enzyme-mediated 5-(4-((6-methoxy-1H-benzo[d]imidazol-2-yl)methoxy)benzyl)thiazolidine-2,4-dione formation at 20 uM after 2 hrs by radio-HPLC/LC-MS/MS analysis in presence of NADPH-generating system and NADPH-generating system/SAM; type: ADME
In short: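 cDNA-expressed human CYP3A5 in baculovirus-insect-cell microsomes (1 mg/ml protein) was incubated with [¹⁴C]rivoglitazone (20 μM) in 50 mM potassium phosphate (pH 7.4) or 100 mM Tris-HCl (pH 7.5). NADPH-generating system: 2 mM NADP⁺, 20 mM glucose 6-phosphate, 2 units/ml G6PDH, 10 mM MgCl₂. Incubation ran 2 h at 37°C with shaking; insect-cell control supersomes served as control. Acetonitrile stop, supernatant concentrated, then radio-HPLC, LC-MS and LC-MS/MS.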

[3] = molecular target: T1, Cytochrome P450 2C19 (Homo sapiens, UniProt P33261); experiment: Activity of human CYP2C19 expressed in microsomes isolated from baculovirus infected insect cell assessed as enzyme-mediated 3-(4-((6-methoxy-1-methyl-1H-benzo[d]imidazol-2-yl)methoxy)phenyl)-2-(methylsulfinyl)propanamide formation at 20 uM after 2 hrs by radio-HPLC/LC-MS/MS analysis in presence of NADPH-generating system/SAM; type: ADME
[4] = molecular target: Cytochrome P450 3A4 (Homo sapiens, UniProt P08684); experiment: Activity of human CYP3A4 expressed in microsomes isolated from baculovirus infected insect cell assessed as enzyme-mediated 2-((4-((2,4-dioxothiazolidin-5-yl)methyl)phenoxy)methyl)-1-methyl-1H-benzo[d]imidazol-6-yl hydrogen sulfate formation at 20 uM after 2 hrs by radio-HPLC/LC-MS/MS analysis; type: ADME; in short: as §1
[5] = Drug metabolism in cynomolgus monkey liver microsomes assessed as formation of 2-amino-3-((1-carboxy-2-(4-((6-methoxy-1-methyl-1H-benzo[d]imidazol-2-yl)methoxy)phenyl)ethyl)disulfanyl)propanoic acid at 20 uM by radio-HPLC/LC-MS/MS analysis; type: ADME, Macaca fascicularis
[6] = test system: Liver microsome; experiment: Drug metabolism in human liver microsomes assessed as formation of 2-amino-3-((1-carboxy-2-(4-((6-methoxy-1-methyl-1H-benzo[d]imidazol-2-yl)methoxy)phenyl)ethyl)disulfanyl)propanoic acid at 20 uM by radio-HPLC/LC-MS/MS analysis; type: ADME
[7] = molecular target: T2, UDP-glucuronosyltransferase 1A3 (Homo sapiens, UniProt P35503); experiment: (§2) Activity of human UGT1A3 expressed in microsomes isolated from baculovirus infected insect cell assessed as enzyme-mediated (2S,3S,4S,5R,6R)-3,4,5-trihydroxy-6-(5-(4-((6-methoxy-1-methyl-1H-benzo[d]imidazol-2-yl)methoxy)benzyl)-2,4-dioxothiazolidin-3-yl)tetrahydro-2H-pyran-2-carboxylic acid formation at 20 uM after 4 hrs by radio-HPLC/LC-MS/MS analysis in presence of UDPGA and UDPGA/SAM; type: ADME
T2 sequence (P35503 whole entry): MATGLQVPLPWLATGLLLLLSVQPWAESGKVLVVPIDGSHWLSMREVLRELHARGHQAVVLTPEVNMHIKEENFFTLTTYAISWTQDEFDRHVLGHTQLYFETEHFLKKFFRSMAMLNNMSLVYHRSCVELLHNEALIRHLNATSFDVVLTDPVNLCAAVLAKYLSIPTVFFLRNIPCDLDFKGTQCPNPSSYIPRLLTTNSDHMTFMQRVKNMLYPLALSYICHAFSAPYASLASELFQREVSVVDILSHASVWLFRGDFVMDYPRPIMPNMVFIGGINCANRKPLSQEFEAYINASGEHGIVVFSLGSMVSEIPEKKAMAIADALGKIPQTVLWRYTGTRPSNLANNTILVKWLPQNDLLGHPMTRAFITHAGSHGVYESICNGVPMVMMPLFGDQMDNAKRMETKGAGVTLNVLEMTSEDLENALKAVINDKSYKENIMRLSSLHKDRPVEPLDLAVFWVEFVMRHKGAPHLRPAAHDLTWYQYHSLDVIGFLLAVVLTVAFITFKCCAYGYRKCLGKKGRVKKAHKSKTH
In short: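 Alamethicin (50 μg/mg protein, 15 min on ice) pretreated expressed human UGT microsomes (1 mg/ml protein) from baculovirus-infected insect cells. Incubation with [¹⁴C]rivoglitazone (20 μM) in 100 mM Tris-HCl (pH 7.5) with 10 mM MgCl₂, started by 5 mM UDPGA, 4 h at 37°C with shaking. UGT insect-cell control supersomes were run alongside. Acetonitrile stop, concentrated supernatant analysed by radio-HPLC, LC-MS and LC-MS/MS.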

[8] = molecular target: T3, UDP-glucuronosyltransferase 1A6 (Homo sapiens, UniProt P19224); experiment: as §2, with “UGT1A6” for “UGT1A3”, “UDPGA” for “UDPGA and UDPGA/SAM”; type: ADME
T3 sequence (P19224 whole entry): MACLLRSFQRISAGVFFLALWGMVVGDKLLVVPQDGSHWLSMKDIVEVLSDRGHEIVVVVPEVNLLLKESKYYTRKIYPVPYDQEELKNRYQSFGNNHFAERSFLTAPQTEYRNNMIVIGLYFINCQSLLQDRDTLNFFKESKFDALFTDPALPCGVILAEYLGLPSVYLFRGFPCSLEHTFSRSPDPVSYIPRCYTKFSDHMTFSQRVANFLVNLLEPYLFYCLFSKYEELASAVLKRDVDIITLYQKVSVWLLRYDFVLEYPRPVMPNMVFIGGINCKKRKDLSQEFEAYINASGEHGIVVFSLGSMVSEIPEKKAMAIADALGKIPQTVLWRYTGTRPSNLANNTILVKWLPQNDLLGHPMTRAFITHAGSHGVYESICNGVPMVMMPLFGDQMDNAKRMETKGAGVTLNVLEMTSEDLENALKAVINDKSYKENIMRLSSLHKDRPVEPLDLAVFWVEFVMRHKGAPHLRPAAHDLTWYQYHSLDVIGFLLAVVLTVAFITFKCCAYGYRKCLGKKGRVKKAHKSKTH

[9] = molecular target: T1, Cytochrome P450 2C19; experiment: Activity of human CYP2C19 expressed in microsomes isolated from baculovirus infected insect cell assessed as enzyme-mediated 2-amino-3-((1-carboxy-2-(4-((6-methoxy-1-methyl-1H-benzo[d]imidazol-2-yl)methoxy)phenyl)ethyl)disulfanyl)propanoic acid formation at 20 uM after 2 hrs by radio-HPLC/LC-MS/MS analysis; type: ADME
In short: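 Baculovirus/insect-cell microsomes expressing single human CYPs, 1 mg/ml protein, with 50 mM potassium phosphate (pH 7.4) or 100 mM Tris-HCl (pH 7.5). NADPH-generating system: 2 mM NADP⁺, 20 mM glucose 6-phosphate, 2 units/ml G6PDH, 10 mM MgCl₂. [¹⁴C]rivoglitazone at 20 μM, 2 h at 37°C with shaking. Control used insect-cell control supersomes. Stopped with acetonitrile; supernatant concentrated under nitrogen; metabolites analysed by radio-HPLC, LC-MS and LC-MS/MS.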

T1 sequence (P33261 whole entry): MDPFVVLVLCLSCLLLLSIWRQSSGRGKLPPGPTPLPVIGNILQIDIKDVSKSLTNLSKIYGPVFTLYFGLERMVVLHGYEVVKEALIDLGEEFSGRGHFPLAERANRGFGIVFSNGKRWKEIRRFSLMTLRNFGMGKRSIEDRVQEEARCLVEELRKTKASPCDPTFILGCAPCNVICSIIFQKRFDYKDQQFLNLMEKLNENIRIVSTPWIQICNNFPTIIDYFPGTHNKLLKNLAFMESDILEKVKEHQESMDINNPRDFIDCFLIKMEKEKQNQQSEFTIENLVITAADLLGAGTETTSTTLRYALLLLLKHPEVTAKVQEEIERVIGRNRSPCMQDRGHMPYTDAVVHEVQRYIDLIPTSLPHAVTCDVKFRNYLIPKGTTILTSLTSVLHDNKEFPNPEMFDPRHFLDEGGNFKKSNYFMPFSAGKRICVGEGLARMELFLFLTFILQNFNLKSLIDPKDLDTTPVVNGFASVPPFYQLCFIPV
Sequence of Cytochrome P450 3A4 (P08684 whole entry): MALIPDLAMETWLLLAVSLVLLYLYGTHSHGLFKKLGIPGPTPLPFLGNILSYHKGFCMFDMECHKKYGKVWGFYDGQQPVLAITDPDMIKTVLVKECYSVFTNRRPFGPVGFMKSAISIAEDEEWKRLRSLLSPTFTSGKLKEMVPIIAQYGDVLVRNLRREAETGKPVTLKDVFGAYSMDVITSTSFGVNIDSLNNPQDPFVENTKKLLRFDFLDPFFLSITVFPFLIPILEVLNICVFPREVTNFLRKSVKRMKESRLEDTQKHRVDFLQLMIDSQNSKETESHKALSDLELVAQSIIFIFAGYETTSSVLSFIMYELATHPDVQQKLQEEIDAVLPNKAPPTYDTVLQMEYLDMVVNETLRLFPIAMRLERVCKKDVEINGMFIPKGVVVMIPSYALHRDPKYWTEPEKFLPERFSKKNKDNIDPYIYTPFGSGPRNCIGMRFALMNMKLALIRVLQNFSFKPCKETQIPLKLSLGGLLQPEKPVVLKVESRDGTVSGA
Sequence of Cytochrome P450 3A5 (P20815 whole entry): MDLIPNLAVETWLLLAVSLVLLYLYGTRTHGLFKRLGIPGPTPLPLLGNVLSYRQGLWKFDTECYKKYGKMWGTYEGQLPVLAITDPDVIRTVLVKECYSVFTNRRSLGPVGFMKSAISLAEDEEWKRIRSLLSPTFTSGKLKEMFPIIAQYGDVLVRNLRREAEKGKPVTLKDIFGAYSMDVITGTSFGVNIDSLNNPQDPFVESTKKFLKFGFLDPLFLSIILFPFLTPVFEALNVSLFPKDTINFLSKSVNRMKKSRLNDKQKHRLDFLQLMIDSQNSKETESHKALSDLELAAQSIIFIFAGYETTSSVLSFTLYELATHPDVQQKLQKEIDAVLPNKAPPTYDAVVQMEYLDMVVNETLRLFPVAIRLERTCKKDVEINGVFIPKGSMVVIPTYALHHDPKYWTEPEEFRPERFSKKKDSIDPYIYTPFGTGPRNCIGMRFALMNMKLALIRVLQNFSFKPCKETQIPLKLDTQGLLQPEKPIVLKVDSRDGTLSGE
Sequence of Cytochrome P450 2D6 (P10635 whole entry): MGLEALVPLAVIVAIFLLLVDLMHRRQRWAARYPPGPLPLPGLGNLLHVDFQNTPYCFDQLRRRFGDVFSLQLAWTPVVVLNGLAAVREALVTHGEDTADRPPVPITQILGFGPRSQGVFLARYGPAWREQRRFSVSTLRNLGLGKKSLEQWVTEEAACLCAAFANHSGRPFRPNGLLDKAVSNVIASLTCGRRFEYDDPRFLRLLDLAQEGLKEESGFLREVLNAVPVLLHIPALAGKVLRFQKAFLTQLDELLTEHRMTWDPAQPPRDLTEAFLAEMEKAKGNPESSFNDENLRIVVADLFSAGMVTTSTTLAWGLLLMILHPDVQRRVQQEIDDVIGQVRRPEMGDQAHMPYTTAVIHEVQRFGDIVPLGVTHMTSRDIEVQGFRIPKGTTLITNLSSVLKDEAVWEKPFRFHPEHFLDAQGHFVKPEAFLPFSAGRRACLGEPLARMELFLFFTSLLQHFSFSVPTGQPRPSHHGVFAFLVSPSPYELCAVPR

Compound | Drug metabolism [1] | Drug metabolism [2] | Drug metabolism [3] | Drug metabolism [4] | Drug metabolism [5] | Drug metabolism [6] | Drug metabolism [7] | Drug metabolism [8] | Drug metabolism [9]
COc1ccc2nc(COc3ccc(CC(S)C(=O)O)cc3)n(C)c2c1 (centres undefined) | metabolite_detected |  |  |  |  |  |  |  | 
COc1ccc2nc(COc3ccc(C[14CH]4SC(=O)NC4=O)cc3)n(C)c2c1.Cl (racemic) |  | metabolite_detected | metabolite_not_detected | metabolite_not_detected | metabolite_not_detected | metabolite_not_detected | metabolite_detected | metabolite_not_detected | metabolite_not_detected
